Assay [1] addresses Matrix metalloproteinase-9 (Homo sapiens, UniProt P14780). Kind of assay: Inhibition of human recombinant MMP9. In outline:
(§1)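 Recombinant human MMP-2 or MMP-9 catalytic domain with fluorogenic quenched peptide Mca-Pro-Leu-Gly-Leu-Dpa-Ala-Arg-NH2. Cleavage releases Mca. Fluorescence read at excitation 324, emission 420, and the rate of emission change is taken as enzyme activity. IC50 values are means of three experiments.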

The subject of assay [2] is RAW264.7. Briefly: Inhibition of TNFalpha production in mouse RAW264.7 cells after 24 hrs by ELISA. Particulars: RAW264.7, 24 h; call rule not given here. Type of assay: functional, cell-based. In outline: (§2)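 RAW264.7 cells cultured with inhibitors for 24 h. Secreted TNF-α in culture supernatant quantified by ELISA following the kit instructions. IC50 values are means of three experiments; line 3 is the single-concentration 10 μM result.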

The target of assay [3] is 72 kDa type IV collagenase (Homo sapiens, UniProt P08253). Kind of assay: Inhibition of human recombinant MMP2. The procedure, abridged:
as §1

Assay [4] addresses Disintegrin and metalloproteinase domain-containing protein 17 (Homo sapiens, UniProt P78536). Kind of assay: Inhibition of human TACE.
Assay [5] relates to RAW264.7. Briefly: Inhibition of NO production in mouse RAW264.7 cells at 10 uM after 24 hrs by ELISA. The class given is functional, cell-based. Particulars: in the assay text read “by Griess assay” for “by ELISA”. In outline:
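RAW264.7 cells cultured with inhibitors for 24 h. NO2- accumulation in medium taken as NO output: supernatant mixed 1:1 with Griess reagent (1% sulfanilamide, 0.1% naphthylethylenediamine dihydrochloride, 2% phosphoric acid), 10 min at room temperature, absorbance at 540 nm against a NaNO2 standard curve. Single concentration 10 μM. Means of three experiments.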
A general note: In an ELISA, binding on a coated surface is turned into a signal by an enzyme label.

Assay [6] relates to RAW264.7. Kind of assay: Inhibition of TNFalpha production in mouse RAW264.7 cells at 10 uM after 24 hrs by ELISA. The class given is functional, cell-based. In outline: as §2

Chain of 72 kDa type IV collagenase (P08253 whole entry): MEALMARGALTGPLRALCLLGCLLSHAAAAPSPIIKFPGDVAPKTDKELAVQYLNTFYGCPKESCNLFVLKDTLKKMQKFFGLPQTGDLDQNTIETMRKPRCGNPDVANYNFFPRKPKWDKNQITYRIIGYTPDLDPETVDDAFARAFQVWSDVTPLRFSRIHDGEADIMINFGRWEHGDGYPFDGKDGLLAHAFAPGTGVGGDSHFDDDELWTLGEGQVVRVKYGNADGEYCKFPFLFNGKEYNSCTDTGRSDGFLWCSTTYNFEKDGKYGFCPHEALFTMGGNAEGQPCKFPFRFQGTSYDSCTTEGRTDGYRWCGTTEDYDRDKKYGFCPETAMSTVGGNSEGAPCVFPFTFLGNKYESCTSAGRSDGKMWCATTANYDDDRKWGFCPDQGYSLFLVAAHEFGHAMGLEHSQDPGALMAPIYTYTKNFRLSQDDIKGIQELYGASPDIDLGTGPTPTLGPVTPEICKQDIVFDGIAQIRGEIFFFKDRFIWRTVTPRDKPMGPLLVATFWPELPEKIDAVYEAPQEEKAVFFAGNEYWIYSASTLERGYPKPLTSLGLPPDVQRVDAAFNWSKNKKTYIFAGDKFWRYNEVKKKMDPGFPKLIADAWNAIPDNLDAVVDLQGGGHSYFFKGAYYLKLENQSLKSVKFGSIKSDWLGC
Chain of Matrix metalloproteinase-9 (P14780 whole entry, the tested form may be a part): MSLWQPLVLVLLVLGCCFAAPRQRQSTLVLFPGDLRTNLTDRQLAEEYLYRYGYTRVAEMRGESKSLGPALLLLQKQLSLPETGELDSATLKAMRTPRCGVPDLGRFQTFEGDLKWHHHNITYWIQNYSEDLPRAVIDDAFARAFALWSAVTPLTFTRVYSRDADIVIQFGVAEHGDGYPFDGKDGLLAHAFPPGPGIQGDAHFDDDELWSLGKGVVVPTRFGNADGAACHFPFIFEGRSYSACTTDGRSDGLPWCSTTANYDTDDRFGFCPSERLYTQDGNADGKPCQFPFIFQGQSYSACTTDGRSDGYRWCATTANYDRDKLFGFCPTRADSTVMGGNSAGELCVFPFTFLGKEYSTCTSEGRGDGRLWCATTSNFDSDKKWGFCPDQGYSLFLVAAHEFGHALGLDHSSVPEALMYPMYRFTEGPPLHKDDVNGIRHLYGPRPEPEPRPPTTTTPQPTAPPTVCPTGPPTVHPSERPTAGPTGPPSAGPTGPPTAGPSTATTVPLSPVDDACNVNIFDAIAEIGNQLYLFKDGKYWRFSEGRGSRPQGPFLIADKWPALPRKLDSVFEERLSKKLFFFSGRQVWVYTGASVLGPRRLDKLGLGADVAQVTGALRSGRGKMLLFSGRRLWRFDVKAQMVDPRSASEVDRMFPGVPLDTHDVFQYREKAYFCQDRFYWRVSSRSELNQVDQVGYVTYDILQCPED
Chain of Disintegrin and metalloproteinase domain-containing protein 17 (P78536 whole entry, the tested form may be a part): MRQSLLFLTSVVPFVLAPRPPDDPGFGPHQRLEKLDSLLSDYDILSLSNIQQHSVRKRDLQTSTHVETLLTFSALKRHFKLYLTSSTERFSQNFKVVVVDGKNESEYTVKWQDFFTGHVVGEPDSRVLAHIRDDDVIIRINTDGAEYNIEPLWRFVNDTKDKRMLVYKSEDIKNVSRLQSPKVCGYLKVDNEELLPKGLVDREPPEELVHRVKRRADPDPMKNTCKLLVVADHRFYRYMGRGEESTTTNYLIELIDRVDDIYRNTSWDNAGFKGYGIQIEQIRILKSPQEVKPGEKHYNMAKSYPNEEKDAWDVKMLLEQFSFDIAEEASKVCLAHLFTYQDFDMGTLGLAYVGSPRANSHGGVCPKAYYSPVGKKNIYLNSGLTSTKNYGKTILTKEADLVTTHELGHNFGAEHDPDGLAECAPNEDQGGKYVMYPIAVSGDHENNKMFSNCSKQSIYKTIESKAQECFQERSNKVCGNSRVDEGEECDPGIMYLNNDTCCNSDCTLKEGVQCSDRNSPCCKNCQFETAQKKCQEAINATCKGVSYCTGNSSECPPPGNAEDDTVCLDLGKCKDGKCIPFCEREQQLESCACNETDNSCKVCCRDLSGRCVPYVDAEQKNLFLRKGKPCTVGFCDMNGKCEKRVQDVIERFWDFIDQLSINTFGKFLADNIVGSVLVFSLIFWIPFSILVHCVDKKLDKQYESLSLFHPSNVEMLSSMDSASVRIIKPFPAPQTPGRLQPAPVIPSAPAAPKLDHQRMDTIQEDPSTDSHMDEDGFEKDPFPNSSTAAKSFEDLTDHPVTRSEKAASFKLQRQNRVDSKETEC

What is called IC50 is the concentration that inhibits the measured activity by half. For `O=C(CCc1cc2ccccc2oc1=O)NO`, the IC50 was 1.41 µM in assay [1]; 5.64 µM in assay [2]; 0.2 µM in assay [3]; 0.15 µM in assay [4]; “Not Active” in assay [5].

`COc1ccc2oc(=O)c(CC(C)C(=O)NO)cc2c1` (configuration not stated): the values for the IC50 in assay [2], in assay [4] and in assay [5] were 0.22 µM, 0.036 µM and “Not Active”, respectively.

Take `C/C=C/C=C\C=C1\C=C(CCC(=O)NO)C(=O)OC1`: the 50% inhibitory concentration (IC50) in assay [1] was 0.023 µM; in assay [2], 8.8 µM; in assay [3], 0.006 µM; in assay [4], 0.028 µM; in assay [5] it was “Not Active”.

For `Cc1ccc2oc(=O)c(CCC(=O)NO)cc2c1`, the IC50 is 3.05 µM in assay [1]; 1.3 µM in assay [2]; 0.23 µM in assay [3]; 0.06 µM in assay [4]; “Not Active” in assay [5].

As to `O=C(CCc1cc2cc(Br)ccc2oc1=O)NO`, the IC50 in assay [1] is 24.5 µM; in assay [2], 13 µM; in assay [3] it was 0.86 µM; in assay [4] it was 0.84 µM; in assay [5], “Not Active”.

As to `Cc1ccc2oc(=O)c(CC(C)C(=O)NO)cc2c1` (configuration not stated), the IC50 in assay [1] was above 10 µM; in assay [2] it was 0.32 µM; in assay [3], 1.04 µM; in assay [4], 0.003 µM; in assay [5] it was “Not Active”.

For the compound `C=CCC(Cc1cc2cc(C)ccc2oc1=O)C(=O)NO` (configuration not stated), the 50% inhibitory concentration (IC50) in assay [2] is 0.52 µM; in assay [4], 0.03 µM; in assay [5], “Not Active”.

On to `O=C(CCc1cc2cc(Cl)ccc2oc1=O)NO`, for which the IC50 is 16.4 µM in assay [1]; 25.6 µM in assay [2]; 1.47 µM in assay [3]; 0.55 µM in assay [4]; “Not Active” in assay [5].

Take `Cc1ccc2oc(=O)c(CC(Cc3ccccc3)C(=O)NO)cc2c1` (configuration not stated): the half-maximal inhibitory concentration (IC50) is 0.54 µM in assay [2], 0.005 µM in assay [4] and “Not Active” in assay [5].

Take `COc1ccc2oc(=O)c(CCC(=O)NO)cc2c1`: the 50% inhibitory concentration (IC50) in assay [1] was 5.66 µM; in assay [2] it was 2.21 µM; in assay [3], 0.59 µM; in assay [4], 0.11 µM; in assay [5], “Not Active”.

For `CC(C)(C)c1ccc2oc(=O)c(CCC(=O)NO)cc2c1`, the IC50 entry was “Not Active” in assay [6], 12.4 µM in assay [4] and “Not Active” in assay [5].

The values above are taken from ChEMBL document CHEMBL1140764, “Chromen-based TNF-alpha converting enzyme (TACE) inhibitors: design, synthesis, and biological evaluation” (Bioorg Med Chem, 2008).
